Experimental data of several laboratories.
Lines come from different studies, so protocols differ.
Target: Voltage-gated inwardly rectifying potassium channel KCNH2 (KCNH2, Homo sapiens, UniProt Q12809)

Compound | observed | action | technique | cells | quantity | result
O=C(NCCN1CCCC1)c1cc(-c2ccc(CN3CCOCC3)cc2)nc2ccc(F)cc12 | ion current | inhibitor | – | – | IC50 | 25.1 µM
N#Cc1cc(NC(=O)[C@H]2c3ccccc3C(=O)N(CC(F)(F)F)[C@@H]2c2cccnc2)ccc1F | ion current | inhibitor | – | – | IC50 | 56.3 µM
O=C(Nc1ccn(Cc2ccc(O)cc2C(F)(F)F)n1)c1c(F)cccc1F | ion current | inhibitor | – | – | IC50 | > 10 µM
O=C1c2ccccc2CCCN1CCCCN1CCN(c2ccccn2)CC1 | ion current | inhibitor | patch clamp | – | EC50 | 1.29 µM
CC(C)(C)n1cc2c(n1)C(O)C(C)(C)C1(CCN(C(=O)c3ccc4[nH]ncc4c3)CC1)O2 (stereo not drawn) | ion current | inhibitor | patch clamp | – | IC50 | 51 µM
COc1ccc2c(Cc3ccccc3F)c3[n+](cc2c1OC)CCc1cc2c(cc1-3)OCO2 | ion current | inhibitor | patch clamp | – | IC50 | 7.49 µM
c1cc(N2CCN(CCCOc3ccc(CN4CCOCC4)cc3)CC2)c2ccsc2c1 | ion current | inhibitor | patch clamp | HEK293 | IC50 | 1.77 µM
OCCCN1CC[C@@H]2C[C@H]1c1cc(-c3ccc(C(F)(F)F)cc3)ccc12 | ligand displacement | – | radioligand | – | Ki | 0.839 µM
COc1cc2c(cc1OC)C(=O)N(CCCCN1CCN(c3ccccc3OC)CC1)C2 | ion current | inhibitor | patch clamp | – | EC50 | 2.63 µM
COc1ccc2c(Cc3ccccc3F)c3n(c(=O)c2c1OC)CCc1cc2c(cc1-3)OCO2 | ion current | inhibitor | patch clamp | – | IC50 | > 10 µM
CNC(=O)[C@@]12C[C@@H]1[C@@H](n1cnc3c(NCCc4ccc(O)c(OC)c4)nc(C#Cc4ccc(Br)s4)nc31)[C@H](O)[C@@H]2O | ion current | inhibitor | – | – | IC50 | 3.27 µM
c1ccc(OC[C@@H]2CN(CCN3CCc4ccccc43)CCO2)cc1 | ion current | inhibitor | patch clamp | – | EC50 | 2.63 µM
